The structures appear in SMILES notation.

What all share (type): functional, cell-based
One experiment concerns A549. The experiment in a line: Cytotoxicity against human A549 cells. In outline: (§1)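 Human tumour cell lines (A549 lung adenocarcinoma, PANC-1 pancreatic, NCI/ADR-RES […], formerly MCF-7/ADR) obtained from ATCC. In vitro proliferation inhibition run by a previously described protocol. Each sample assayed at least three times to derive the final IC50.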
The next experiment concerns PANC-1. The experiment in a line: Cytotoxicity against human PANC1 cells. The gist of the method: as §1
The next experiment has as its system NCI/ADR-RES. The experiment in a line: Cytotoxicity against human NCI/ADR-RES cells. In outline: as §1

Take `CC1=C/[C@H]2O[C@@H](C/C=C/C=C/C(=O)O[C@@H]3C[C@@H](/C=C/C\C=C\1)O[C@@H](C/C=C\C[C@@H](O)C(=O)O)[C@]3(C)CO)C[C@H](O)[C@H]2C` [LASONOLIDES F]: the IC50 (commonly the concentration that gives 50% inhibition) is more than 9000 nM with A549, 15600 nM in the experiment on PANC-1 and more than 9000 nM with NCI/ADR-RES.
In the case of `C=C(CCC(C)C)COC(=O)[C@H](O)C/C=C\C[C@@H]1O[C@@H]2/C=C/C/C=C/C(C)=C\[C@H]3O[C@@H](C/C=C/C=C/C(=O)O[C@H](C2)[C@@]1(C)CO)C[C@H](O)[C@H]3C` [LASONOLIDE A], the IC50 was 8.6 nM in the experiment with A549, 89 nM in the experiment on PANC-1 and 490 nM in the experiment on NCI/ADR-RES.
In the same order, the values of `CC1=C/[C@H]2O[C@@H](C/C=C/C=C/C(=O)O[C@@H]3C[C@@H](/C=C/C\C=C\1)O[C@@H](C/C=C\CCO)[C@]3(C)CO)C[C@H](O)[C@H]2C` [LASONOLIDE D] are 4500 nM, 4890 nM and more than 9000 nM.
In the same order, the values of `C=C(COC(=O)[C@H](O)C/C=C\C[C@@H]1O[C@@H]2/C=C/C/C=C/C(C)=C\[C@H]3O[C@@H](C/C=C/C=C/C(=O)O[C@H](C2)[C@@]1(C)COC(=O)CCCCCCCCCCC)C[C@H](O)[C@H]3C)C(O)CC(C)C` (stereo partly drawn) [LASONOLIDE G] are more than 6000 nM, more than 6000 nM and more than 6000 nM.
As for `CCOC(=O)[C@H](O)C/C=C\C[C@@H]1O[C@@H]2/C=C/C/C=C/C(C)=C\[C@H]3O[C@@H](C/C=C/C=C/C(=O)O[C@H](C2)[C@@]1(C)CO)C[C@H](O)[C@H]3C` [LASONOLIDE E], the IC50 with A549 was 310 nM; in the experiment with PANC-1, 570 nM; with NCI/ADR-RES it was more than 8000 nM.
For `C=C(COC(=O)[C@H](O)C/C=C\C[C@@H]1O[C@@H]2/C=C/C/C=C/C(C)=C\[C@H]3O[C@@H](C/C=C/C=C/C(=O)O[C@H](C2)[C@@]1(C)CO)C[C@H](O)[C@H]3C)C(O)CC(C)C` (stereo partly drawn) [LASONOLIDE C] the same measures were 130 nM, 380 nM and 1120 nM.

Values taken from ChEMBL document CHEMBL1148202, “Lasonolides C-g, five new lasonolide compounds from the sponge Forcepia sp” (J Nat Prod, 2004).
